The list is not random: actives were taken first. Their share in the collection is about 3.5%.
MEKK3 PB1 HTS – raises or lowers MEK5 binding to the human MEKK3 PB1 domain | AID 1529 | actives 1.4% (n = 290,000) | Q99759 | binding response (% of control), % at 10 µM | bead-based flow cytometry, Alexa488-MEK5 binding to MEKK3; actives lie on both sides; 0 = blocked by unlabeled MEK5, 100 = vehicle;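 active means binding response more than 3 SD above or below the average of its plate-row segment, actives on both sides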;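 further: Alexa488 bead fluorescence after subtracting the streptavidin-only scavenger bead signal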
ABCB1 inh – inhibitors of human ABCB1 transporter, ABCG2 counter-screen; CCRF-Adr cells, JC-1 efflux, flow cytometry; inhibition, % at 6.6 µM; actives 0.067% (n = 190,000); in the data active means inhibition above about 40%;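 further: higher value means more JC-1 retained so stronger ABCB1 efflux block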
ABCG2 block – inhibitors of human ABCG2 transporter, ABCB1 counter-screen; Q9UNQ0; IgMXP3 cells, JC-1 efflux, flow cytometry; inhibition, % at 6.6 µM; actives 0.1% (n = 190,000);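 active means inhibition above 80%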
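Incubation: cells with compound and JC-1, 10 min at 25 °C, rotating, no wash / Test system: IgMXP3 (ABCG2) plus far-red-tagged CCRF-Adr (ABCB1) cells / Compound dosing: one concentration, 6.6 µM final / Also added: JC-1 fluorescent substrate / Evaluation: efflux inhibition in percent versus controls / Detection: flow cytometry, 530 nm JC-1 signal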
MEKK2wt PB1 HTS – raises or lowers MEK5 binding to wildtype human MEKK2 PB1 domain; actives 1.1% (n = 290,000); Q9Y2U5; bead flow cytometry, Alexa488-MEK5 binding to MEKK2 WT; actives lie on both sides; AID 1531; binding response (% of control), % at 10 µM; in the data active means binding response below about 67% or above about 130%
MEKK2mut PB1 HTS – signal of MEK5 binding to mutant human MEKK2 PB1 domain; actives 0.35% (n = 290,000); percent response, % at 10 µM; bead flow cytometry, Alexa488-MEK5 binding to MEKK2 mutant; in the data active means percent response above about 24%, passing the limit was not always enough
WT yeast gro inh – growth inhibition of WT yeast, mitochondrial fusion screen; mitochondrial fusion phenotypic screen, WT strain; inhibition, % at 10 µM; actives 2.1% (n = 190,000); AID 1362; in the data active means inhibition above about 58%; tested in S. cerevisiae
Large screens that a line does not name were inactive.

COc1ccc(C(=O)c2ccc(N(C)C)cc2)c(OC)c1	none
CCCCOC(=O)c1ccc(NC(=O)c2nn(C)cc2Br)cc1	WT yeast gro inh 60
S=c1[nH]nc(COc2cccc(Cl)c2)n1Cc1ccccc1	WT yeast gro inh 73
O=C(NC1CC1)c1ccc(C2SCC(=O)N2Cc2ccccc2)cc1 (configuration not stated)	none
C#CCOCCOCCOCCNc1nc(N2CCN(C(=O)[C@H](CCCCN)n3cc(C(N)CO)nn3)CC2)nc(N2CCN(C(=O)[C@H](CCC(=O)O)n3cc(C(N)CC(C)C)nn3)CC2)n1 (some centres not stated)	none (no result: ABCB1 inh, ABCG2 block, WT yeast gro inh)
CCN1CCN(C(=O)CCCCCn2c(=O)[nH]c3cc(C(=O)OC)ccc3c2=O)CC1	none
O=C(CN1CCN(Cc2ccccc2)CC1)N/N=C/c1cccnc1	none (no result: ABCB1 inh, ABCG2 block, WT yeast gro inh)
CCn1c(Sc2nc(C)nc3scc(-c4cccs4)c23)n[nH]c1=O	WT yeast gro inh 82
COc1cc([C@@H]2C[C@H]3CN(c4ccccc4)C(=O)[C@]34CCCN24)cc(OC)c1OC	none
CCn1c(=O)c(C(=O)Nc2nc3ccccc3[nH]2)c(O)c2ccccc21	WT yeast gro inh 84
O=C(c1cccc(F)c1)N1CCN(c2cc(N3CCCCC3)c(F)cc2[N+](=O)[O-])CC1	WT yeast gro inh 61
C[C@]12CC[C@@H]3c4ccc(O)cc4CC[C@H]3[C@@H]1CC[C@@H]2OC(=O)CCC1CCCC1	none (no result: ABCB1 inh, ABCG2 block, WT yeast gro inh)
CCOC(=O)c1c(NS(=O)(=O)Cc2ccccc2)sc2c1CCCC2	none
COc1ccc(NC(=O)/C(C#N)=C\c2ccc(N3CCOCC3)o2)cc1	none
Nc1ccc2c(c1)C(=O)C(=O)c1ccccc1-2	WT yeast gro inh 97
S=c1[nH]nc(CSCc2ccccc2Cl)n1C1CCCCC1	WT yeast gro inh 74
COc1ccc(C(=O)c2c(C(F)(F)F)oc3c2C(=O)c2ccccc2C3=O)cc1OC	WT yeast gro inh 90.4
COc1ccc(OCC(=O)N2CCN(c3nnc(-c4ccc(C)cc4)c4ccccc34)CC2)cc1	none (no result: ABCB1 inh, ABCG2 block, WT yeast gro inh)
COc1ccc2c(c1)CCc1c-2n[nH]c1C(=O)O	WT yeast gro inh 72.2
CCN(Cc1ccccc1)C(c1ccc(C(F)(F)F)cc1)c1nnnn1C(C)(C)C (configuration not stated)	WT yeast gro inh 73
COc1ccc(-c2cn3ccccc3n2)cc1[N+](=O)[O-]	none
CC1=C(C#N)C(NC(=O)c2ccc(Cl)cc2)(C(F)(F)F)C(=O)N1 (configuration not stated)	none
COc1ccc(C(C(=O)Nc2ccc(F)cc2)N(C(=O)Cn2nnc3ccccc32)C2CC2)cc1 (configuration not stated)	WT yeast gro inh 68 (no result: MEKK3 PB1 HTS, MEKK2wt PB1 HTS, MEKK2mut PB1 HTS)
CC1CC(C)CN(C(=O)c2cc3cc(Br)cc(Br)c3o2)C1 (configuration not stated)	WT yeast gro inh 78.3
CCOC(=O)CN(C)C(=O)CCc1nnc(-c2ccsc2)o1	WT yeast gro inh 59
CC(=O)NC1C(c2nc3ccccc3s2)=C(c2ccccc2)C(=O)N1c1ccc(C)cc1 (configuration not stated)	WT yeast gro inh 68
COc1cccc(C(=O)O/N=C(\N)c2ccc(C)cc2)c1	none (no result: ABCB1 inh, ABCG2 block, WT yeast gro inh)
CC(C)C1Cc2c(sc3[nH]c(=S)n(Cc4ccccc4)c(=O)c23)CO1 (configuration not stated)	WT yeast gro inh 61 (no result: MEKK3 PB1 HTS, MEKK2wt PB1 HTS, MEKK2mut PB1 HTS)
Clc1ccc(/C=C/c2ncc3ccccn23)cc1	none
O=C(Nc1nc(-c2cccs2)cs1)c1ccc(Cl)s1	WT yeast gro inh 81
N/C(=N\OC(=O)C12CC3CC(CC(C3)C1)C2)c1cccnc1	none
Cc1occc(=O)c1OC(=O)Nc1ccc(Cl)c(Cl)c1	WT yeast gro inh 80
COc1ccccc1N(CC(=O)NC1CCCC1)C(=O)CCC(=O)Nc1ccccn1	none (no result: ABCB1 inh, ABCG2 block, WT yeast gro inh)
CCCCC(=O)O[C@H]1CC[C@H]2[C@@H]3CCc4cc(O)ccc4[C@H]3CC[C@]12C	WT yeast gro inh 91
CC(=O)Nc1nc(-c2cccs2)cs1	none
CC(=O)/C(=C/Nc1ccc(Oc2ccccc2)cc1)c1ccccc1	WT yeast gro inh 61
Cc1ccc(-c2csc(NC(=O)CSc3nc4ccccc4c(=O)n3CCCN(C)C)n2)cc1	MEKK2wt PB1 HTS 207, MEKK2mut PB1 HTS 67, WT yeast gro inh 82
N/C(Cc1ccc([N+](=O)[O-])cc1)=N\OC(=O)c1ccc2ccccc2c1	WT yeast gro inh 81
COc1ccccc1OCC(=O)Nc1nc(C)c(C)s1	none (no result: ABCB1 inh, ABCG2 block, WT yeast gro inh)
Cc1cc(Cl)ccc1OC(C)C(=O)Nc1ccccc1N1CCOCC1 (configuration not stated)	WT yeast gro inh 73 (no result: MEKK3 PB1 HTS, MEKK2wt PB1 HTS, MEKK2mut PB1 HTS)
CC/C(=N\NC(=O)c1cc(C2CC2)[nH]n1)c1ccccc1	none (no result: ABCB1 inh, ABCG2 block, WT yeast gro inh)
c1ccc(-c2nnc(CSc3nnc(-c4ccncc4)n3Cc3ccco3)o2)cc1	WT yeast gro inh 82 (no result: MEKK3 PB1 HTS, MEKK2wt PB1 HTS, MEKK2mut PB1 HTS)
O=C(O)C1CCN(c2ccc(Cl)nn2)CC1	none
CCN(CC)c1ccc(NC(=O)Nc2cccc3ccccc23)cc1	none (no result: ABCB1 inh, ABCG2 block, WT yeast gro inh)
O=C(c1cccc(Cl)c1)N1CCCC(c2ccc(Cl)cc2)=N1	WT yeast gro inh 78
CCCCCOC(=O)c1ccc(NC(=O)c2ccco2)cc1	WT yeast gro inh 70 (no result: MEKK3 PB1 HTS, MEKK2wt PB1 HTS, MEKK2mut PB1 HTS)
C=C1C(=O)C=C2CN(C(=O)c3ccccc3)[C@@](Cc3ccc(F)cc3)(C(=O)OC)[C@@H]12	WT yeast gro inh 74
CCOC(=O)C(=O)NNc1ccc(C)cc1	WT yeast gro inh 61.7
CCOC(=O)COc1cc([N+](=O)[O-])cc2cccnc12	none
Cc1ccccc1NC(=S)NC(C)CCc1ccccc1 (configuration not stated)	WT yeast gro inh 67.8
COc1cc(C2NC(=O)NC3=C2C(=O)OC3)cc(OC)c1OC (configuration not stated)	none (no result: ABCB1 inh, ABCG2 block, WT yeast gro inh)
O=C(CSc1nnc(-c2cnccn2)n1Cc1ccco1)c1ccc(Cl)cc1	none
Cc1ccc2c(N)c(C#N)sc2n1	WT yeast gro inh 87.2
CCOC(=O)C1=C(C)C(c2ccc(OC)cc2)NC(=S)N1 (configuration not stated)	none
Cc1cccc(Cn2nc(-n3cccc3)c3c(C)cc(C)nc32)c1	WT yeast gro inh 62
Cc1cccc(C(=O)Nc2ccc3ccccc3c2)c1	none (no result: ABCB1 inh, ABCG2 block, WT yeast gro inh)
O=C(Cc1nn[nH]n1)c1ccccc1O	none
COCCNC(=O)c1cc2c(=O)n(C)c3ccccc3c2n1C	none
Cc1ccc(OCc2csc(N)n2)cc1	none
CCOC(=O)Cn1ccc(-c2ccccc2)c(C#N)c1=O	none
CC(C)(C)c1ccccc1NC(=S)NCc1ccccc1	WT yeast gro inh 63
CCCOP(=O)(OCCC)C(Nc1cccc(C(F)(F)F)c1)c1ccc(C)cc1 (configuration not stated)	WT yeast gro inh 75

Screening data: PubChem, several laboratories
